The values below come from publication PMC2788666 (Journal of medicinal chemistry, 2009).

“Also recorded” adds a separate entry of the source. Like-named read-outs stand apart in the source and are kept apart here.

In data set [1] the target is T1, μ opioid receptor (Homo sapiens, UniProt P35372). Briefly: [35S]GTPγS binding mediated by the μ opioid receptor, agonist effects. Type of data set: biochemical. The following applies: for Functional Activity at μ opioid receptor: [35S]GTPγS binding; for Emax (% stimulation) ± S.E.M., Mu Agonist Effects: CHO cells expressing μ opioid receptor. On the technique in general: Binding of GTPγS marks nucleotide exchange on a G protein.

The target of data set [2] is T2, κ opioid receptor (Homo sapiens, UniProt P41145). Briefly: Opioid binding to κ receptor, [3H]U69,593, CHO membranes. The following applies: for times less active than unsubstituted C10 bivalent ligand 10 at the κ receptor: binding affinity versus 10; for Selectivity μ/δ/κ: ratio of Ki values, κ = 1. In outline: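 Membranes from CHO cells stably expressing human κ opioid receptor were incubated 60 min at 25 °C in 50 mM Tris-HCl pH 7.5 with 1 nM (final) [3H]U69,593. […] Samples were filtered on glass-fibre filters presoaked ≥30 min in 0.1% polyethylenimine, washed three times with cold Tris buffer, and counted by scintillation. IC50 came from a log-probit least-squares fit, Ki from IC50/(1+S), and ratios from Ki values.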

The target in data set [3] is T2, κ opioid receptor. Briefly: [35S]GTPγS binding mediated by the kappa opioid receptor, agonist effects. Type of data set: biochemical. Conditions: for Functional activity at κ opioid receptor: [35S]GTPγS binding. The gist of the method:
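CHO cells expressing κ opioid receptor were incubated with test compound at 12 concentrations, and agonist-stimulated [35S]GTPγS binding was measured. EC50 and maximal stimulation (% stimulation) are reported with S.E.M.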

For data set [4], the target named is T2, κ opioid receptor. As to the kind of experiment: [35S]GTPγS binding mediated by the kappa opioid receptor, antagonist effects. Type of data set: biochemical. Conditions: for IC50 (nM) ± S.E.M., Kappa Antagonist Effects: binding stimulated with 100 nM U50,488; for Imax (% inhibition) ± S.E.M., Kappa Antagonist Effects: binding stimulated with 100 nM U50,488, set at 100% control. The gist of the method: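 Antagonist mode in CHO cells expressing κ opioid receptor: [35S]GTPγS binding was stimulated with 100 nM U50,488, taken as 100% control binding. Inhibition of this stimulated binding by test compound was measured, and IC50 and maximal inhibition (% inhibition) are reported with S.E.M.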

The target of data set [5] is T1, μ opioid receptor. Briefly: [35S]GTPγS binding mediated by the μ opioid receptor, antagonist effects. The following applies: binding stimulated with 200 nM DAMGO; for Imax (% inhibition) ± S.E.M., Mu Antagonist Effects: set at 100% control. The format is biochemical.
For data set [6], the target named is T2, κ opioid receptor. Conditions: ratio of Ki values, κ = 1; ref [2]; cited from earlier work.
For data set [7] the following is noted: pH 7.4; ref [8]; cited from earlier work.

T2 sequence (P41145 whole entry): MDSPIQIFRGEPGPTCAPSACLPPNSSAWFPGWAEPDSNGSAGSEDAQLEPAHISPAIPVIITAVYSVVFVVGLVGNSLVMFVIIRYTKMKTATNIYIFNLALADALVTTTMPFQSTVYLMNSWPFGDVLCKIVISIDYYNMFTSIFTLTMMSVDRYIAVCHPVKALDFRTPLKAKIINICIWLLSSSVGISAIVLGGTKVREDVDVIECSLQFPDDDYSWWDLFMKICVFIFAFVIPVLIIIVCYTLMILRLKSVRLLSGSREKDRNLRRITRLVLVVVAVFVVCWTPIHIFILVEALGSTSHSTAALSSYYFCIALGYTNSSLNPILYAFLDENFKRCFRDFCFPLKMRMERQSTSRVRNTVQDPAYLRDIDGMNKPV
T1 sequence (P35372 whole entry): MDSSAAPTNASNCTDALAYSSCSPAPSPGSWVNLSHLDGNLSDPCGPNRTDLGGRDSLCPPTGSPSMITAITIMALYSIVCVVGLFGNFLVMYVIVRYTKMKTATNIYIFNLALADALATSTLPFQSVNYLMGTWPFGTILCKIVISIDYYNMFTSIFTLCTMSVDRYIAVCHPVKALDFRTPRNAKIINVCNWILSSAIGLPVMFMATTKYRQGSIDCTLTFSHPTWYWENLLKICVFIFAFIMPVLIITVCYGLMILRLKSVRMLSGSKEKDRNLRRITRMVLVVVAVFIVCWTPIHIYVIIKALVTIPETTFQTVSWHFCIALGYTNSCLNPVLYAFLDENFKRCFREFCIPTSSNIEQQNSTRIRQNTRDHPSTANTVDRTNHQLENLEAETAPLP

Consider `CC(C)(CCCCCCC(C)(C)C(=O)Oc1ccc2c(c1)[C@@]13CCCC[C@H]1[C@@H](C2)N(CC1CCC1)CC3)C(=O)Oc1ccc2c(c1)[C@@]13CCCC[C@H]1[C@@H](C2)N(CC1CCC1)CC3` [4b, Bis((−)-N-cyclobutylmethylmorphinan-3-yl) 2,2,9,9-tetramethyldecanedioate], for which, at μ opioid receptor [1], the “Functional Activity at μ opioid receptor” value is “Partial Agonist”. In addition, at κ opioid receptor [2], the “times less active than unsubstituted C10 bivalent ligand 10 at the κ receptor” value is “approximately 10 times” and the “Selectivity μ/δ/κ” value is listed as 1/32/1. On κ opioid receptor [3], the “Functional activity at κ opioid receptor” value was “partial agonists; also recorded: κ agonists; also recorded: Agonist”. At κ opioid receptor [4], the “IC50 (nM) ± S.E.M., Kappa Antagonist Effects” value is given as “No inhibition” and the “Imax (% inhibition) ± S.E.M., Kappa Antagonist Effects” value was “No inhibition”.
Regarding `Oc1ccc2c(c1)[C@@]13CCCC[C@H]1[C@@H](C2)N(CC1CCC1)CC3` [Butorphan, butorphan], on μ opioid receptor [1], the “Emax (% stimulation) ± S.E.M., Mu Agonist Effects” value came to 50 ± 2.5 % stimulation and the “Functional Activity at μ opioid receptor” value is listed as “Partial Agonist”. The “Emax (% stimulation) ± S.E.M., Kappa Agonist Effects” value on κ opioid receptor [3] (CHO cells expressing κ opioid receptor) amounted to 80 ± 6.8 % stimulation. For the same molecule, on κ opioid receptor [3], the “Functional activity at κ opioid receptor” value is recorded as “Agonist”. Besides, the “Imax (% inhibition) ± S.E.M., Mu Antagonist Effects” value at μ opioid receptor [5] came to 50 ± 2.6 % inhibition.
In the case of `O=C(CCCCCCCCC(=O)Oc1ccc2c(c1)[C@@]13CCCC[C@H]1[C@@H](C2)N(CC1CCC1)CC3)Oc1ccc2c(c1)[C@@]13CCCC[C@H]1[C@@H](C2)N(CC1CCC1)CC3` [compound 10, reference compound], at μ opioid receptor [1], the “Emax (% stimulation) ± S.E.M., Mu Agonist Effects” value was 51 ± 6.5 % stimulation and the “Functional Activity at μ opioid receptor” value was “Partial Agonist”. In addition, the “Functional activity at κ opioid receptor” value at κ opioid receptor [3] was “Agonist”. Further, the “Selectivity μ/δ/κ” value at κ opioid receptor [6] is on record as 2/90/1. Also, on κ opioid receptor [4], the “IC50 (nM) ± S.E.M., Kappa Antagonist Effects” value is reported as “No inhibition” and the “Imax (% inhibition) ± S.E.M., Kappa Antagonist Effects” value is “No inhibition”.
On to `CC(CCCCCCC(C)C(=O)Oc1ccc2c(c1)[C@@]13CCCC[C@H]1[C@@H](C2)N(CC1CCC1)CC3)C(=O)Oc1ccc2c(c1)[C@@]13CCCC[C@H]1[C@@H](C2)N(CC1CCC1)CC3` (stereo partly drawn) [4a, Bis((−)-N-cyclobutylmethylmorphinan-3-yl) 2,9-dimethyldecanedioate], for which the “Functional Activity at μ opioid receptor” value on μ opioid receptor [1] was “Partial Agonist”. For the same molecule, the “times less active than unsubstituted C10 bivalent ligand 10 at the κ receptor” value at κ opioid receptor [2] was “approximately 10 times”. For the same molecule, the “Functional activity at κ opioid receptor” value on κ opioid receptor [3] is reported as “partial agonists; also recorded: κ agonists; also recorded: Agonist”. Besides, on κ opioid receptor [4], the “IC50 (nM) ± S.E.M., Kappa Antagonist Effects” value is “No inhibition” and the “Imax (% inhibition) ± S.E.M., Kappa Antagonist Effects” value is recorded as “No inhibition”.
Regarding `CC(C)(CCCCCCC(C)(C)C(=O)Oc1ccc2c(c1)[C@@]13CCCC[C@H]1[C@@H](C2)N(CC1CCC1)CC3)C(=O)O` [7b, 2,2,9,9-Tetramethyldecanedioic acid 10-((−)-N-cyclobutylmethylmorphinan-3-yl) ester], the “Selectivity μ/δ/κ” value on κ opioid receptor [2] is 3/22/1.
In the case of `CC(CC(=O)Oc1ccccc1)C(=O)O` (stereo not drawn) [mono phenyl ester of 2-methylsuccinic acid], the “times more stable than mono phenyl succinate” value in data set [7] is 43 times.
With `O=C(O)CCCCCCCCC(=O)Oc1ccc2c(c1)[C@@]13CCCC[C@H]1[C@@H](C2)N(CC1CCC1)CC3` [compound 9, reference compound], the “Functional Activity at μ opioid receptor” value at μ opioid receptor [1] is given as “full μ agonist”. For the same molecule, at κ opioid receptor [3], the “Functional activity at κ opioid receptor” value was “κ agonists; also recorded: full agonist”. In addition, at κ opioid receptor [4], the “IC50 (nM) ± S.E.M., Kappa Antagonist Effects” value is on record as “No inhibition” and the “Imax (% inhibition) ± S.E.M., Kappa Antagonist Effects” value is “No inhibition”. In addition, on μ opioid receptor [5], the “IC50 (nM) ± S.E.M., Mu Antagonist Effects” value is “No inhibition” and the “Imax (% inhibition) ± S.E.M., Mu Antagonist Effects” value was “No inhibition”.
As for `C=CCN1CC[C@]23c4c5ccc(OC(=O)CCCCCCCCC(=O)Oc6ccc7c(c6)[C@@]68CCCC[C@H]6C(C7)N(CC6CCC6)CC8)c4O[C@H]2CCC[C@H]3[C@H]1C5` [compound 11, reference compound], the “Functional Activity at μ opioid receptor” value at μ opioid receptor [1] is “Partial Agonist”. Also, the “Functional activity at κ opioid receptor” value at κ opioid receptor [3] is given as “κ agonists; also recorded: Agonist”. For the same molecule, at κ opioid receptor [4], the “IC50 (nM) ± S.E.M., Kappa Antagonist Effects” value is recorded as “No inhibition” and the “Imax (% inhibition) ± S.E.M., Kappa Antagonist Effects” value is recorded as “No inhibition”.
Take `CC(CCCCCCC(C)C(=O)Oc1ccc2c(c1)[C@@]13CCCC[C@H]1[C@@H](C2)N(CC1CCC1)CC3)C(=O)O` (stereo partly drawn) [7a, 2,9-Dimethyldecanedioic acid 10-((−)-N-cyclobutylmethylmorphinan-3-yl) ester]: the “Functional Activity at μ opioid receptor” value at μ opioid receptor [1] is “Partial Agonist”. The “Selectivity μ/δ/κ” value at κ opioid receptor [2] is listed as 1/48/1. The “Functional activity at κ opioid receptor” value at κ opioid receptor [3] is “κ agonists; also recorded: Agonist”. At κ opioid receptor [4], the “IC50 (nM) ± S.E.M., Kappa Antagonist Effects” value is “No inhibition” and the “Imax (% inhibition) ± S.E.M., Kappa Antagonist Effects” value is “No inhibition”.
